Only some compounds are listed: those with a hit (about 1.9% of all), similar ones and a draw of the others.
CaV13 FRET inh = Disruptors of the CACNA1D IQ motif to Ca2+-dependent inactivation inhibitor domain association, primary screening, Förster resonance energy transfer in intact living … | HEK cells, CFP/YFP FRET ICDI-IQ, plate reader, 10 min; percent FRET-ratio fall versus neutral wells | inhibition, % at 12.3 µM | actives 0.098% (n = 340,000) | AID 743397;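 active = mean replicate inhibition of at least 30% and at least 1% of replicates passing that level; inconclusive = only one of the two criteria is met; inactive = neither criterion is met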
LANA-H2B inh = blocks KSHV LANA binding to histone H2A/H2B; Q9QR71; cell-free LANA-H2A/H2B peptide, fluorescence polarization; inhibition, % (no concentration beside the values); actives 0.6% (n = 320,000); in the data active = inhibition mostly above about 10%, no sharp cut-off; inactive = mostly below about 6.7%
RanGTP-Imp inh = inhibitors of RanGTP-importin-beta interaction, primary screen, biochemical, FRET, CFP-Ran, YFP-importin-beta, homogeneous | cell-free CFP-Ran/YFP-importin-beta FRET ratio | inhibition, % (test concentration not listed) | actives 1.1% (n = 300,000);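 active = more than half of the replicate wells show a fall in the fluorescence ratio signal beyond about 16%, limit read from the data, passing the limit was not always enough; inconclusive = exactly half of the replicate wells pass the set limit; inactive = fewer than half of replicates pass the limit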
HDAC3 inhib = human HDAC3 inhibition. O15379. recombinant HDAC3, fluorogenic peptide/trypsin coupled, fluorescence. inhibition, % at 8.3 µM. actives 0.15% (n = 320,000). AID 2718; in the data active = inhibition above about 26%, passing the limit was not always enough; inconclusive = no clear call, values can overlap the other calls
Runt-CBFb FRET = inhibitors of human RUNX1 Runt domain binding to CBFb. Q01196+Q13951. inhibition, % at 20 µM. Cerulean-Runt/Venus-CBFb FRET ratio 530/480, 1 h. actives 0.46% (n = 220,000). AID 1496;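 active = inhibition over about 50% at 20 µM in the single-dose screen, limit read from the data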
Target sequence (Q01196 whole entry, looked up, the tested form may be a part): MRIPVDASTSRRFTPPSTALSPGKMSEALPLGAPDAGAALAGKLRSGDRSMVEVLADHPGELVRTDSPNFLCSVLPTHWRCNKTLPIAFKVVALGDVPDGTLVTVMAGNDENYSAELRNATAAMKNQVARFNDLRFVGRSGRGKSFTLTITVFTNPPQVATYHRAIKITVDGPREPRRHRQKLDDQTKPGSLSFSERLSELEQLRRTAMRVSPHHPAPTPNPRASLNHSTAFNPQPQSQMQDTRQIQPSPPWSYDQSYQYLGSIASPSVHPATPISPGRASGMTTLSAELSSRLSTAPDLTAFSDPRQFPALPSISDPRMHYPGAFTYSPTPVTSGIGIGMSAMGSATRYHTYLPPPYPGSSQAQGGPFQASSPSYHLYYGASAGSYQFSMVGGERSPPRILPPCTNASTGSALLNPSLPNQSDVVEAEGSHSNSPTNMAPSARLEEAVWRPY
Target sequence (Q13951 whole entry, looked up, the tested form may be a part): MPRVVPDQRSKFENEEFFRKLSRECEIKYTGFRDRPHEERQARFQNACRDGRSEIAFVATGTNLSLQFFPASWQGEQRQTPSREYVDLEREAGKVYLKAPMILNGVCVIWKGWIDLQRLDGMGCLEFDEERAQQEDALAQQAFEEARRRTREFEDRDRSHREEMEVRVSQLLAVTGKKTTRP
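Buffer or medium: Tris pH 7.5 buffer with BSA. Assay system: Cerulean-labeled Runt domain protein. Amount: each fluorescent fusion protein 100 nM. Read-out basis: loss of energy transfer signal. Incubation: 1 h compound exposure, room temperature. Probe or stimulus: Venus-CBFb binding partner, 100 nM. Detection: FRET, excitation 422 nm, emission at 530 and 480 nm.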
Runt-SMMHC FRET = inhibitors of human RUNX1 Runt domain binding to CBFb-SMMHC. Cerulean-Runt/Venus-CBFb-SMMHC FRET ratio 530/480, 1 h. actives 0.74% (n = 220,000). inhibition, % at 20 µM;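 active = mean inhibition across duplicate retests at 20 µM reaching about 50%, limit read from the data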;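 note: inhibitors lower the FRET ratio by blocking Runt binding to CBFb-SMMHC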
RUNX1 CBFb TR = inhibitors of human RUNX1 Runt domain binding to CBFb; shares compounds with Runt-CBFb FRET; TR-FRET RUNX1 Runt domain-CBFb binding; inhibition, % at 20 µM; actives 20% (n = 480); AID 1502; in the data active = inhibition above about 40%
Hits are given with their value; n = inactive; u = inconclusive; x = no result shown; + = active, no number.

SMILES	CaV13 FRET inh	LANA-H2B inh	RanGTP-Imp inh	HDAC3 inhib	Runt-CBFb FRET	Runt-SMMHC FRET	RUNX1 CBFb TR
CCC(=O)NCCCNc1nc2c(C)cccc2cc1C#N	46	n	41	n	n	n	x
Cc1ccc(/C=C/C(=O)N2CCN(c3ccc(F)cc3)CC2)o1	n	n	n	n	51	n	n
O=C(COc1cccc(Cl)c1Cl)Nc1ccc2c(c1)CCC2	n	n	n	n	63	n	n
O=C(COC(=O)c1ccc(Cl)c(S(=O)(=O)N2CCCCC2)c1)NCC1CCCCC1	n	n	x	n	x	x	x
O=C(CSc1nc2ccccc2[nH]1)N/N=C/c1ccco1	n	n	u	n	x	x	x
CC(C)n1c(=S)[nH]c2ccccc21	n	n	n	n	n	n	x
N#C/C(=C\c1ccco1)C(=O)NCc1ccccc1	x	n	n	n	n	n	x
CC(=O)N=c1c(C#N)cc2c(=O)n3ccccc3nc2n1CCCOC(C)C	+	n	102	n	76	82	n
Cc1ccc(C(=O)n2nnc3ccccc32)cc1[N+](=O)[O-]	n	n	n	x	88.9	n	n
Cc1cccc(CC2CC(=O)N(c3ccc([N+](=O)[O-])cc3)C2=O)c1 (stereo not given)	n	n	n	n	x	x	x
O=C(O)c1ccc(N/N=C/c2ccc(-c3cccc(Cl)c3)o2)cc1	n	n	68	n	58	80	n
CCOC(=O)c1cc2c(=O)n3ccccc3nc2n(Cc2ccco2)c1=NC(=O)c1cccc(OC)c1	n	n	33	n	99	86	55
O=C(NCc1ccccn1)c1ccc(NS(=O)(=O)c2cccc(Cl)c2)cc1	n	38	n	n	x	x	x
COCCNC(=O)c1cc(S(=O)(=O)N(C)C2CCCCC2)ccc1Cl	n	x	x	x	x	x	x
O=C(CSc1ncnc2ccccc12)c1ccco1	x	n	u	40	59	116	42
Cc1cc(C)c2cc(C#N)c(NCCCNC(=O)CCC(=O)O)nc2c1	n	n	u	n	n	n	x
CCn1c(=O)cc(SCC(=O)N2CCN(C)CC2)c2ccccc21	n	n	n	n	n	n	x
Cc1nc([N+](=O)[O-])c(Br)n1Cc1ccccc1	n	n	n	n	n	n	x
Cc1ccc(S(=O)(=O)c2cc3c(=O)n4ccccc4nc3n(CC3CCCO3)c2=N)cc1C (stereo not given)	n	n	154	n	98	106	n
Cc1ccc(C2=Nc3ccccc3SC(c3cccc([N+](=O)[O-])c3)C2)cc1 (stereo not given)	n	n	n	n	52.3	n	n
Cc1ccc(C(=O)c2sc3nsc(C)c3c2N)cc1	n	n	n	n	50	n	44
COCCn1c(-c2ccc(-c3ccccc3Cl)o2)nc2c1c(=O)[nH]c(=O)n2CC(C)C	n	n	n	n	n	n	x
CC[C@@H]1C=C(C(=O)O)[C@H](c2ccc(Cl)cc2)N1S(=O)(=O)c1ccc(C)cc1	n	x	x	x	x	x	x
COc1cc(CC(=O)OCC(=O)Nc2cccc([N+](=O)[O-])c2)cc(OC)c1OC	n	n	n	n	n	n	x
CC(=O)Nc1ccc(S(=O)(=O)N2CCN(c3cc(C(F)(F)F)ccn3)CC2)cc1	n	n	n	n	56.2	n	75.5
O=C(O)c1cccc(S(=O)(=O)Nc2ccc3oc(=O)sc3c2)c1	x	n	n	n	65	68	n
CCOC(=O)c1cc2c(=O)n3cccc(C)c3nc2n(CCOC)c1=NC(C)=O	n	n	70	n	94	87	n
Cc1csc(NC(=O)c2cc(=O)[nH]c3ccc(S(=O)(=O)N4CCOCC4)cc23)n1	n	n	n	n	80	118	x

Bioassay records: PubChem, several laboratories
